Data published in ChEMBL document CHEMBL1153008, “Synthesis and antitubercular activity of novel 4-substituted imidazolyl-2,6-dimethyl-N3,N5-bisaryl-1,4-dihydropyridine-3,5-dicarboxamides” (2009).
Converted amounts (≈) assume the structure as drawn.

Columns and labels:
Assay type in all cases: functional
[1] = Cytotoxicity against human Kga1 cells by MTT assay
Raji = assay: Cytotoxicity against human Raji cells by MTT assay
Jurkat = assay: Cytotoxicity against human Jurkat cells by MTT assay
HeLa = assay: Cytotoxicity against human HeLa cells by MTT assay
[2] = tested on: Mycobacterium tuberculosis; assay: Antitubercular activity against Mycobacterium tuberculosis H37Rv ATCC 27294 after 21 days by agar proportion method; conditions: H37Rv ATCC 27294, 504 h
Procedure, shortened: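 Agar proportion method on Middlebrook 7H10 tubes against rifampicin/isoniazid-susceptible H37Rv. Inoculum: 4–7 day 7H9 broth culture at 37 °C, adjusted to McFarland no. 1, then diluted 10^-2 and 10^-4; 0.1 mL per tube. Incubated 21 days at 37 °C under 5–7% CO2. Colonies counted and compared with drug-free control. Two independent measurements.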

| SMILES | IC30 [1] [µg/mL] | IC30 (Raji) [µg/mL] | IC30 (Jurkat) [µg/mL] | IC30 (HeLa) [µg/mL] | MIC [2] [µg/mL] |
| --- | --- | --- | --- | --- | --- |
| CSc1ncc(C2C(C(=O)Nc3ccc(Cl)cc3)=C(C)NC(C)=C2C(=O)Nc2ccc(Cl)cc2)n1Cc1ccccc1 | 58.9 (≈ 95.2 µM) | 85.1 (≈ 138 µM) | 12.3 (≈ 19.9 µM) | > 100 |  |
| CSc1ncc(C2C(C(=O)Nc3cccc(Cl)c3)=C(C)NC(C)=C2C(=O)Nc2cccc(Cl)c2)n1Nc1ccccc1 |  |  |  |  | > 16 |
| CSc1ncc(C2C(C(=O)Nc3cccc(Cl)c3)=C(C)NC(C)=C2C(=O)Nc2cccc(Cl)c2)n1Cc1ccccc1 | 26.3 (≈ 42.5 µM) | 69.2 (≈ 112 µM) | 47.9 (≈ 77.4 µM) | > 100 |  |
| CSc1ncc(C2C(C(=O)Nc3cccnc3)=C(C)NC(C)=C2C(=O)Nc2cccnc2)n1Nc1ccccc1 |  |  |  |  | > 16 |
| CSc1ncc(C2C(C(=O)Nc3ccc(Cl)cc3)=C(C)NC(C)=C2C(=O)Nc2ccc(Cl)cc2)n1Nc1ccccc1 |  |  |  |  | > 16 |
| CSc1ncc(C2C(C(=O)Nc3ccc(Br)cc3)=C(C)NC(C)=C2C(=O)Nc2ccc(Br)cc2)n1Nc1ccccc1 |  |  |  |  | > 16 |
| CSc1ncc(C2C(C(=O)Nc3ccccc3Cl)=C(C)NC(C)=C2C(=O)Nc2ccccc2Cl)n1Nc1ccccc1 | > 100 | 43.6 (≈ 70.5 µM) | 7.76 (≈ 12.5 µM) | > 100 | > 16 |
| CSc1ncc(C2C(C(=O)Nc3cccnc3)=C(C)NC(C)=C2C(=O)Nc2cccnc2)n1Cc1ccccc1 | 27.5 (≈ 49.9 µM) | 75.8 (≈ 137 µM) | 37.1 (≈ 67.3 µM) | 91.2 (≈ 165 µM) |  |
| CSc1ncc(C2C(C(=O)Nc3ccccn3)=C(C)NC(C)=C2C(=O)Nc2ccccn2)n1Cc1ccccc1 | 19.1 (≈ 34.5 µM) | 60.2 (≈ 109 µM) | 43.6 (≈ 79.1 µM) | > 100 |  |
| CSc1ncc(C2C(C(=O)Nc3ccccn3)=C(C)NC(C)=C2C(=O)Nc2ccccn2)n1Nc1ccccc1 | > 100 | > 100 | 13.5 (≈ 24.4 µM) | 67.6 (≈ 122 µM) | > 16 |
| COc1cccc2c1C(=O)c1c(O)c3c(c(O)c1C2=O)C[C@@](O)(C(=O)CO)C[C@@H]3O[C@H]1C[C@H](N)[C@H](O)[C@H](C)O1 [DOXORUBICIN] |  | 1.51 (≈ 2.78 µM) | 2.13 (≈ 3.92 µM) |  |  |
| NNC(=O)c1ccncc1 [ISONIAZID] |  |  |  |  | 0.2 (≈ 1.46 µM) |
| CO[C@H]1/C=C/O[C@@]2(C)Oc3c(C)c(O)c4c(O)c(c(/C=N/N5CCN(C)CC5)c(O)c4c3C2=O)NC(=O)/C(C)=C\C=C\[C@H](C)[C@H](O)[C@@H](C)[C@@H](O)[C@@H](C)[C@H](OC(C)=O)[C@@H]1C [RIFAMPIN] |  |  |  |  | 1 (≈ 1.22 µM) |
